Source: ChEMBL document CHEMBL4513216, “Probing the Open Global Health Chemical Diversity Library for Multistage-Active Starting Points for Next-Generation Antimalarials” (ACS Infect Dis, 2020)

Assay: Toxicity liver stage against HepG2, at 10uM
Type: cell-based
Design: test concentration 10 uM, cell line HepG2-A16-CD81EGFP
Conditions: human, HepG2-A16-CD81EGFP cells; read-out: INHIBITION
Procedure, shortened: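 Uninfected HepG2-A16-CD81EGFP cells, 3 × 10^3 per well, 1536-well, plated on prespotted compound at 10 μM final, parasite-free screening media added to match infected plates; puromycin 10 μM positive, DMSO 0.5% negative; run in parallel with 48 h PbLuc assay at 37 °C, 5% CO2; viability by CellTiter-Glo luminescence, normalized to controls.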

| SMILES | cytotoxicity at 10 µM |
| --- | --- |
| c1cncc(O[C@H]2COCCN(Cc3c[nH]c4ccccc34)C2)c1 | 0.208% |
| CC(C)NC(=O)N(Cc1cc(O)nc2ccccc12)C(C)C | 0.266% |
| O=C(NCCc1cccc(F)c1)C1(n2cnnn2)CCCCC1 | 1.04% |
| Cc1ncn(CCNC(=O)Nc2ccccc2)c(=O)c1C | -4.39% |
| O=C(COc1ccc(-n2cccn2)nn1)NC1CCCCC1 | -1.03% |
| Cn1nccc1-c1nc2c(cc1C(=O)O)CCN(CC1CC1)CC2 | -119% |
| CC(=O)N1CCO[C@@H]2CN(S(=O)(=O)c3ccccc3F)C[C@@H]2C1 | 12.6% |
| COCC1c2nnn(C)c2CCN1C(=O)Cc1ccc2c(c1)OCO2 (stereo unspecified) | 9.46% |
| O=C(NCC1CC1)[C@@H]1C[C@@H]2CCN(Cc3ccoc3)C[C@@H]2O1 | -2.65% |
| CCN1C[C@@H]2CN(C(=O)c3ccsc3)C[C@@H]2C1=O | -6.57% |
| O=C1CC(c2ccc(C(=O)O)cc2)c2ncn(-c3ccc(F)cc3)c2N1 (stereo unspecified) | -3.67% |
| CC(=O)c1c(O)n(C)c2ccc(C)cc12 | 8.58% |
| Cc1ccc(-c2csc(N)c2C#N)cc1 | -1.61% |
| Cc1ccc(C(=O)Nc2c(C(=O)N(C)C)nn(C)c2C)cc1 | 5.59% |
| Cc1nc(NCc2ccc(F)cc2)cc(C(=O)N2CCOCC2)n1 | -9.14% |
| CCCNC(=O)c1cnc(N(C)C)nc1COC | 3.17% |
| Cc1ccccc1C(=O)N1CCOC(c2ncc(CN(C)C)[nH]2)C1 (stereo unspecified) | 0.53% |
| Oc1cc(-c2ccsc2)nc(C2CCN(Cc3cccnc3)CC2)n1 | 2.95% |
| O[C@@H]1CN(Cc2cnccn2)C[C@H]1Oc1ccccc1 | -29.5% |
| Cc1ccnc(C2CCN(S(=O)(=O)c3cn(C)cn3)CC2)n1 | 3.24% |
| CCc1ccccc1Nc1noc2c1CN(C(=O)CNC(C)=O)CC2 | -20.1% |
| Cc1nc(C2CCCN2C(=O)Cc2ccc(F)cc2)nc(O)c1C (stereo unspecified) | -30.4% |
| CC(C)CC(=O)Nc1ccccc1Oc1ccsc1C(=O)O | 6.2% |

| SMILES | cytotoxicity at 10 µM |
| --- | --- |
| CC(=O)NC(Cc1c[nH]c2cc(F)ccc12)C(=O)Nc1nncs1 (stereo unspecified) | 1.22% |
| CCOC(=O)NCC(=O)Nc1nc2ccccc2n1C(C)(C)C | -4.62% |
| CN(C)S(=O)(=O)N(C)C(c1cccnc1)c1ccc(F)c(F)c1 (stereo unspecified) | -3.53% |
| CC(NC(=O)c1ccoc1)C(=O)N(C)Cc1ccc(O)cc1 (stereo unspecified) | -3.59% |
| CN(CCSc1nncn1C(C)(C)C)c1ccccc1 | 24% |
| Cc1noc(CN(Cc2ccc3c(c2)OCCO3)Cc2ccco2)n1 | -10.8% |
| Cn1ccc(C(=O)Nc2cccc(-c3ccc4c(c3)CCO4)n2)cc1=O | -1.26% |
| O=C(NCCc1cccnc1)NCCc1cccs1 | -1.51% |
| CCNC(=O)c1ccc(NC2CCOC3(CCCCC3)C2)nn1 (stereo unspecified) | -3% |
| O=C(NC1CC1)c1ccc(SCc2cscn2)cc1 | 1.26% |
| CC(CNS(N)(=O)=O)Oc1ccc(Cl)cc1 (stereo unspecified) | -5.37% |
| Cc1cc(OCCC(=O)Nc2cccc(F)c2)nnc1C | -2.32% |
| CCc1ccc(NC(C(N)=O)c2ccc(F)cc2)cc1 (stereo unspecified) | 2.27% |
| Cc1occc1C(=O)NCC(=O)NCCOc1cccc(Cl)c1 | 0.0264% |
| COc1c(CNCc2cccnc2OC(C)C)c(C(C)C)nn1C | 11.1% |
| O=C(NC1CCCCC1)NC1CCCc2c1cnn2CCO (stereo unspecified) | 8.39% |
| CC(C)CCNC(=O)c1cccnc1Oc1cccnc1 | -0.379% |
| COc1ccnc(N2CCN(C(=O)c3cnc(C4CC4)s3)CC2)n1 | -5.35% |
| Cc1noc(CN(CCc2ccco2)Cc2cccc(C#N)c2)n1 | 3.04% |
| CC(C)(C)OC(=O)N1CCC(C(=O)NCc2ccccc2)C1 (stereo unspecified) | 17.7% |
| CCN1CC(C(=O)NC(C)(C)C(=O)OC)CC1=O (stereo unspecified) | -143% |
| CC(C)C(=O)N1CCC(NC2CCSCC2)C1 (stereo unspecified) | -3.54% |
| CC(C)(C)NC(=O)Cn1cc(C(N)=O)c(-c2ccccc2)n1 | -12.8% |

| SMILES | cytotoxicity at 10 µM |
| --- | --- |
| CCN(CC)Cc1ccccc1NC(=O)N(C)Cc1ccccc1O | -1.57% |
| NC(=O)C(Nc1cccc(CO)c1)c1ccc(Br)cc1 (stereo unspecified) | 9.17% |
| CC1CCN(c2ccc(CNC(=O)NCCn3ccnc3)cn2)CC1 | -9.48% |
| N#CCc1ccc(OCC(=O)NS(=O)(=O)c2ccc(Br)s2)cc1 | -5.46% |
| Cc1cc(NS(=O)(=O)CC2CCCCO2)ccc1F (stereo unspecified) | -11.7% |
| Cc1cc(CNC(=O)N2CCOC(c3ccccc3Cl)C2)no1 (stereo unspecified) | 0.658% |
| CC(C)Cn1ccnc1CNC(=O)N1CCCC1CN1CCOCC1 (stereo unspecified) | -6.29% |
| Cc1cc(C2CCCN2S(=O)(=O)c2cnn(C)c2)on1 (stereo unspecified) | -5.22% |
| CC(C)(C(=O)NCc1n[nH]c(=O)[nH]1)c1ccc(F)cc1 | 7.52% |
| Cc1cccnc1NC(=O)C1CCCN1Cc1ccccc1 (stereo unspecified) | 10.2% |
| CS(=O)(=O)c1ccc(OCCNCc2ccc(F)cc2F)cc1 | -8.25% |
| Cc1ccc(S(=O)(=O)N2CCC3(CC(C(=O)NCC(C)C)=NO3)C2)cc1 (stereo unspecified) | -0.819% |
| Cn1cc(-c2cnc(N3CCOCC3)nc2)cc1C(=O)N1CCOCC1 | 9.8% |
| CCN1CC(CN(C)Cc2nc(-c3cccc(C)c3)oc2C)CC1=O (stereo unspecified) | -9.8% |
| COc1ccccc1OCCCn1c(C)c(C)oc1=O | 0.129% |
| O=C(c1ccc(Cl)cc1)N1CCC2(CC1)C(=O)Nc1ccccc12 | -145% |
| c1ccc(SCCN2CCN(CCn3cncn3)CC2)cc1 | -2.88% |
| CCc1cc(NC2CCOCC2)n2nc(C)c(C)c2n1 | 0.551% |
| CCc1nc(C)c(-c2nccn2CC2CCCCO2)[nH]1 (stereo unspecified) | 3.98% |
| CCNc1ccnc(NC2CCN(CC(N)=O)CC2)n1 | -15.7% |
| Cn1ncnc1-c1ccnc(NCc2ccccn2)n1 | -2.46% |
| CCC[C@H]1CN(S(C)(=O)=O)C[C@@H]1NC(=O)CCCn1ccnc1 | 4.47% |
| Cc1cc(=O)c2ccccc2n1CC1CCCN(C)C1 (stereo unspecified) | -5.82% |

| SMILES | cytotoxicity at 10 µM |
| --- | --- |
| Cc1cc(CN2CCC(CNC(=O)c3ccc(C#N)cc3)C2)[nH]n1 (stereo unspecified) | -138% |
| COc1cc(-c2nc(C3CC3)nn2-c2ccnc(C)c2)nc(OC)n1 | 2.64% |
| Cc1nccn1C1(C(=O)O)CCN(Cc2ccc3c(c2)OCCO3)CC1 | -1.53% |
| CCC[C@@H]1CN(Cc2c[nH]c(CC3CCCC3)n2)C[C@H]1C(=O)O | 4.86% |
| CCCc1cc(C(=O)N(Cc2cccnc2)C2CCCCC2)[nH]n1 | -11.2% |
| Cc1csc2c(N3CCNC(C(=O)N4CCCC4)C3)ncnc12 (stereo unspecified) | -5.6% |
| O=C(CC(F)(F)F)N1CCc2[nH]nc(-c3ccc4c(c3)OCO4)c2C1 | -149% |
| Fc1ccc(NC2CCCN(Cc3ccncc3)C2)cc1 (stereo unspecified) | 3.58% |
| O=C(CC[C@@H]1CCCN2CCCC[C@H]12)N1CCC(c2nnc[nH]2)CC1 | 2.61% |
| CC(=O)N1CCCCC1c1ncnn1-c1ccc2nc(C)sc2c1 (stereo unspecified) | -12% |
| CN(CCc1cn[nH]c1)C(=O)C1CC(=O)N(Cc2cccnc2)C1 (stereo unspecified) | -0.812% |
| COc1cccc2c1OCC(CNC(=O)CCCN1CCOCC1)C2 (stereo unspecified) | 16.6% |
| COc1ccccc1[C@@H]1CN(C(=O)c2csc(C)n2)C[C@H]1C(=O)O | 4.98% |
| CCCn1ncc2c(C(=O)Nc3cnn(CC)c3C)cc(C3CC3)nc21 | -0.842% |
| Cc1nc(CN2CCCC(NCc3cnn(C)c3)C2)no1 (stereo unspecified) | -2.53% |
| CC(C)Cc1cc(NC(=O)c2cccnc2)n(C)n1 | -7.09% |
| O=C(NCc1ccc(Cl)s1)NCc1nnc2n1CCCCC2 | -2.06% |
| CCc1ncc2c(n1)CN(Cc1nc(-c3cccnc3)no1)CC2 | -1.62% |
| COC1CCN(C(=O)CCn2cccn2)CC1 | -13.4% |
| Cc1cc(C2CCCN2Cc2cc(=O)n(C)c(=O)n2C)no1 (stereo unspecified) | -20.6% |
| CCNC(=O)NC(=O)CNc1cc(C#N)ccc1OCC | -19.7% |
| CN(Cc1ccc(O)cc1)C(=O)NCc1nnc2n1CCCCC2 | -11.1% |
| COc1ccc(-c2nc(CN3CCc4cnc(C)nc4C3)no2)cc1 | -7.1% |

| SMILES | cytotoxicity at 10 µM |
| --- | --- |
| CCn1cnnc1CNC(=O)NC(c1cccs1)C1CCCC1 (stereo unspecified) | -11.2% |
| O=C(NCCCn1nc2ccccn2c1=O)NCc1ccccc1 | -16.1% |
| COc1ccc(OCCC(=O)N2CCCC2Cn2cccn2)cc1 (stereo unspecified) | -39% |
| CCc1csc(C2CCCN(C(=O)c3ccc4[nH]nnc4c3)C2)n1 (stereo unspecified) | -17.1% |
| CN(Cc1ccco1)C(=O)CN1CCCC1Cn1cccn1 (stereo unspecified) | 1.55% |
| CCn1cnnc1CNC(=O)c1cc(Cl)ccc1OC | 5.87% |
| O=C(Nc1cccnc1)[C@@H]1COC[C@H]2CN(C3CCCC3)C[C@H]21 | 5.74% |
| CCOCc1cnc2n1CCN(Cc1cccs1)C2C (stereo unspecified) | 11.3% |
| Cc1cccc(CN2C[C@@H](NC(=O)C3CC3)[C@H]3OCCC[C@H]32)n1 | 7.8% |
| CC(=O)N1CC[C@@H]2CN(Cc3ccncc3)S(=O)(=O)[C@@H]2CC1 | 5.07% |
| c1ncn(Cc2cn3c(n2)CN(CC2CCCCC2)CC3)n1 | -123% |
| O=C(c1cocn1)N1CC[C@H]2OCC[C@@]2(COc2ncccc2F)C1 | -127% |
| c1cc(CN2Cc3nccn3CC(Cn3cncn3)C2)ccn1 (stereo unspecified) | -134% |
| Cc1nc(CN2C[C@@H](NC(=O)C3CCC3)[C@H]3COC[C@H]32)cs1 | 7.58% |
| CN(C)C(=O)COC[C@]12COC[C@H]1CN(Cc1ccccc1)C2 | -5.78% |
| CSc1ncc(C(=O)N2C[C@@H]3CC[C@H]2CN(S(=O)(=O)N(C)C)C3)cn1 | 0.0773% |
| CC(=O)N1C[C@H]2CC[C@@H](C1)N(S(=O)(=O)c1ccc(F)cc1Cl)C2 | -0.756% |
| CCn1cc(-n2cc3nc(N4CCC(O)CC4)[nH]cc-3c2=O)cn1 | 5.01% |
| CC(C)CS(=O)(=O)N1C[C@@H]2C[C@H](C(=O)Nc3cccnc3)[C@H](C1)O2 | -1.55% |
